Results as given in ChEMBL document CHEMBL1145456, “Antitumor agents 253. Design, synthesis, and antitumor evaluation of novel 9-substituted phenanthrene-based tylophorine derivatives as potential anticancer agents” (J Med Chem, 2007).
Activity calls are given as the source filed them. No cut-off for these calls is given here.

Assays:
[1] = tested on: A549; assay: Cytotoxicity against human A549 cells by SRB microtiter plate assay; format: functional, cell-based
How it was run: (§1)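 Cells were cultured at 37 °C, 5% CO₂, in RPMI-1640 with 25 mM HEPES, 2% bicarbonate, 10% FBS and kanamycin. Compounds were added from DMSO stocks, final DMSO ≤1% (v/v). IC₅₀ was interpolated from dose-response data. Each test was run in triplicate in independent experiments.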

[2] = tested on: ZR-75-1; assay: Cytotoxicity against human ZR751cells by SRB microtiter plate assay; format: functional, cell-based; how it was run: as §1
[3] = tested on: KB; assay: Cytotoxicity against human KB cells by SRB microtiter plate assay; format: functional, cell-based
How it was run: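 KB cells grown at 37 °C, 5% CO₂, humidified, in RPMI-1640 with 25 mM HEPES, 2% (w/v) sodium bicarbonate, 10% FBS and 100 µg/mL kanamycin. Compounds were added from DMSO stocks, with final DMSO at or below 1% (v/v). IC₅₀ was interpolated from dose-response data. Each test was run in triplicate, and independent tests were repeated.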

[4] = tested on: DU-145; assay: Cytotoxicity against human DU145 cells by SRB microtiter plate assay; format: functional, cell-based; how it was run: as §1
[5] = Cytotoxicity against multidrug resistant human KB-Vin cells by SRB microtiter plate assay; format: functional, cell-based; how it was run: as §1
[6] = tested on: A549; assay: Antitumor activity against human A549 xenografted SCID mouse model at 10 mg/kg, ip after 5 days; format: functional, organism-based; parameters: dose 10 mg/kg
How it was run: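 Male SCID mice were inoculated s.c. on the dorsal side with 1.5 × 10⁷ A549 cells. Day 1 was when tumors reached ≥5 mm; groups of six. Dosing ip at 10 mL/kg every 4 days for six doses. Tumor size and body weight recorded every 4 days. Tumor weight = length × width² × 0.5. T/C = (Tn−T1)/(Cn−C1) × 100% against vehicle.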

Row | SMILES | IC50 ([1]; Homo sapiens, A549) [µM] | IC50 ([2]; Homo sapiens, ZR-75-1) [µM] | IC50 ([3]; Homo sapiens, KB) [µM] | IC50 ([4]; Homo sapiens, DU-145) [µM] | other results
1 | COc1ccc2c(CN3CCC[C@@H]3CO)cc3cc4c(cc3c2c1)OCO4 | 1.1 | – | – | – | –
2 | COc1ccc2c(CN3CCN(CCO)CC3)cc3cc4c(cc3c2c1)OCO4 | 0.63 | 0.23 | 0.5 | 0.25 | IC50 ([5]; Homo sapiens, KBVIN): 0.51 µM
3 | COc1ccc2c(CN3CCCC[C@H]3CO)cc3cc4c(cc3c2c1)OCO4 [listing 1 of 2 here] | 0.16 | 0.1 | 0.12 | – | IC50 ([4]; du-145): 0.21 µM; IC50 ([5]; Homo sapiens, KBVIN): 0.16 µM
4 | COc1ccc2c(CN3CCC[C@H]3CO)cc3cc4c(cc3c2c1)OCO4 | 0.7 | – | – | – | –
5 | COc1ccc2c(CNCCCCCCO)cc3cc4c(cc3c2c1)OCO4 [listing 1 of 2 here] | 0.2 | – | – | – | IC50 ([2]; zr-75-1): 0.13 µM; IC50 ([3]; kb): 0.25 µM; IC50 ([4]; du-145): 0.44 µM; IC50 [5]: 0.35 µM
6 | OCC1CCN(Cc2cc3cc4c(cc3c3cc(OCc5ccccc5)ccc23)OCO4)CC1 | 0.7 | – | – | – | –
7 | COc1ccc2c(CNCCCCCCCCCCC(=O)O)cc3cc4c(cc3c2c1)OCO4 | 3.2 | – | – | – | –
8 | COc1ccc2c(CN3CCC(CCO)CC3)cc3cc4c(cc3c2c1)OCO4 [listing 1 of 2 here] | – | 0.02 | – | 0.1 | IC50 ([1]; a549): 0.09 µM; IC50 ([3]; kb): 0.2 µM; IC50 [5]: 0.2 µM
9 | COc1cc([C@@H]2c3cc4c(cc3[C@@H](O[C@@H]3O[C@@H]5CO[C@@H](C)O[C@H]5[C@H](O)[C@H]3O)[C@H]3COC(=O)[C@H]23)OCO4)cc(OC)c1O [ETOPOSIDE] | 1.4 | 3.1 | 4.8 | 2.4 | IC50 ([5]; Homo sapiens, KBVIN): > 10 µM
10 | CC[C@]1(O)C[C@H]2CN(CCc3c([nH]c4ccccc34)[C@@](C(=O)OC)(c3cc4c(cc3OC)N(C=O)[C@H]3[C@@](O)(C(=O)OC)[C@H](OC(C)=O)[C@]5(CC)C=CCN6CC[C@]43[C@@H]65)C2)C1 [VINCRISTINE] | 0.04 | 0.04 | 0.006 | 0.085 | IC50 ([5]; Homo sapiens, KBVIN): 5.3 µM
11 | COc1cccc2c1C(=O)c1c(O)c3c(c(O)c1C2=O)C[C@@](O)(C(=O)CO)C[C@@H]3O[C@H]1C[C@H](N)[C@H](O)[C@H](C)O1 [DOXORUBICIN] | 0.18 | 0.04 | 0.18 | 0.13 | IC50 ([5]; Homo sapiens, KBVIN): > 4 µM
12 | COc1ccc2c(CN3CCC[C@@H]3C(=O)O)cc3cc4c(cc3c2c1)OCO4 | 5.2 | – | – | – | –
13 | COc1ccc2c(CNCCCCC(=O)O)cc3cc4c(cc3c2c1)OCO4 | 1.3 | – | – | – | –
14 | COc1ccc2c(CNCCCCCCCCCCCO)cc3cc4c(cc3c2c1)OCO4 | 2.6 | – | – | – | –
15 | COc1ccc2c(CNCCCCCC(=O)O)cc3cc4c(cc3c2c1)OCO4 | 0.8 | 0.54 | 0.33 | 0.67 | IC50 ([5]; Homo sapiens, KBVIN): 0.83 µM
16 | COc1ccc2c(CN3CCN(c4ccccc4Cl)CC3)cc3cc4c(cc3c2c1)OCO4 | – | – | – | – | Activity [1]: inactive
17 | COc1ccc2c3c(c4cc(OC)c(OC)cc4c2c1)C[C@H]1CCCN1C3 [(-)-ANTOFINE] | 0.008 | 0.008 | 0.013 | 0.009 | IC50 ([5]; Homo sapiens, KBVIN): 0.009 µM

Row | SMILES | IC50 ([1]; Homo sapiens, A549) [µM] | IC50 ([2]; Homo sapiens, ZR-75-1) [µM] | IC50 ([3]; Homo sapiens, KB) [µM] | IC50 ([4]; Homo sapiens, DU-145) [µM] | other results
18 | COc1ccc2c(CN3CCN(c4ccc(O)cc4)CC3)cc3cc4c(cc3c2c1)OCO4 | 0.22 | 0.18 | 0.13 | 0.15 | IC50 ([5]; Homo sapiens, KBVIN): 0.34 µM
19 | COc1ccc2c(CNCCCCCO)cc3cc4c(cc3c2c1)OCO4 | 0.27 | – | – | – | –
20 | COc1ccc2c(CN3CCC(C(=O)O)CC3)cc3cc4c(cc3c2c1)OCO4 | 0.23 | 0.25 | 0.15 | 0.31 | IC50 ([5]; Homo sapiens, KBVIN): 0.38 µM
21 | COc1ccc2c(CNCCCCCCO)cc3cc4c(cc3c2c1)OCO4 [listing 2 of 2 here] | – | 0.08 | 0.23 | – | IC50 ([4]; du-145): 0.07 µM; IC50 [5]: 0.16 µM
22 | O=C(O)C1CCN(Cc2cc3cc4c(cc3c3cc(OCc5ccccc5)ccc23)OCO4)CC1 | 2.1 | – | – | – | –
23 | COc1ccc2c(CN3CCC[C@H]3C(=O)O)cc3cc4c(cc3c2c1)OCO4 | 2.1 | – | – | – | –
24 | COc1ccc2c(CN3CCN(c4ccc(Cl)cc4)CC3)cc3cc4c(cc3c2c1)OCO4 | 65.2 | – | – | – | –
25 | COc1ccc2c(CN3CCN(CCOCCO)CC3)cc3cc4c(cc3c2c1)OCO4 | 57.1 | – | – | – | –
26 | COc1ccc2c(CN3CCCC[C@H]3C(=O)O)cc3cc4c(cc3c2c1)OCO4 | 0.5 | – | – | – | –
27 | COc1ccc2c(CN3CCC(CCO)CC3)cc3cc4c(cc3c2c1)OCO4 [listing 2 of 2 here] | 0.15 | – | – | – | IC50 ([2]; zr-75-1): 0.03 µM; IC50 ([3]; kb): 0.42 µM; IC50 ([4]; du-145): 0.15 µM; IC50 [5]: 0.5 µM
28 | COc1ccc2c(CN3CCC(CO)CC3)cc3cc4c(cc3c2c1)OCO4 [listing 1 of 3 here] | – | 0.04 | – | 0.05 | IC50 ([1]; a549): 0.07 µM; IC50 ([3]; kb): 0.07 µM; IC50 [5]: 0.04 µM
29 | COc1ccc2c(CN3CCCC[C@H]3CO)cc3cc4c(cc3c2c1)OCO4 [listing 2 of 2 here] | – | – | – | – | IC50 ([2]; zr-75-1): 0.08 µM; IC50 ([4]; du-145): 0.09 µM; IC50 [5]: 0.09 µM
30 | CC[C@H]1CN2CCc3cc(OC)c(OC)cc3[C@@H]2C[C@@H]1C[C@H]1NCCc2cc(OC)c(OC)cc21 [EMETINE] | 0.04 | 0.1 | 0.04 | 0.06 | IC50 ([5]; Homo sapiens, KBVIN): > 2 µM
31 | COc1ccc2c(CN3CCC(CO)CC3)cc3cc4c(cc3c2c1)OCO4 [listing 2 of 3 here] | – | – | – | – | Activity [6]: Active
32 | COc1ccc2c(CN3CCC(CO)CC3)cc3cc4c(cc3c2c1)OCO4 [listing 3 of 3 here] | 0.08 | – | – | – | IC50 ([2]; zr-75-1): 0.03 µM; IC50 ([3]; kb): 0.24 µM; IC50 ([4]; du-145): 0.03 µM; IC50 [5]: 0.09 µM
33 | OC[C@@H]1CCCCN1Cc1cc2cc3c(cc2c2cc(OCc4ccccc4)ccc12)OCO3 | 1.3 | – | – | – | –
34 | O=C(O)[C@@H]1CCCCN1Cc1cc2cc3c(cc2c2cc(OCc4ccccc4)ccc12)OCO3 | 3.2 | – | – | – | –
